We go through two compounds from ChEMBL document CHEMBL4368871, “Flush with a flash: natural three-component antimicrobial combinations based on S-nitrosothiols, controlled superoxide formation and "domino" reactions leading to peroxynitrite” (Medchemcomm, 2018).

Activity calls are given as the source filed them. The rule behind the calls is not given here.

Data set [1] can be described thus: Induction of peroxynitrite anion generation assessed as peroxynitrite anion level in presence of riboflavin by DHR-123 indicator based spectrofluorometric method. The format is functional. Put shortly:
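Peroxynitrite was generated by the S-nitrosothiol with riboflavin (250, 500, 1000 μM) illuminated by a standard lamp (0.6 Lumen, 310 K), followed over 2–24 h. It was detected by oxidation of dihydrorhodamine 123 to fluorescent rhodamine 123, with excitation at 485 nm and emission at 530 nm.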

Data set [2] can be described thus: Induction of peroxynitrite anion generation assessed as peroxynitrite anion level in presence of xanthine/xanthine oxidase by DHR-123 indicator based spectrofluorometric method. The format is functional. The gist of the method: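 Peroxynitrite was generated by the S-nitrosothiol with xanthine (400 μM) and xanthine oxidase (50 mU mL–1), the reaction being started by adding substrate or enzyme. It was quantified spectrofluorometrically by dihydrorhodamine 123 oxidation to rhodamine 123, with excitation at 485 nm and emission at 530 nm.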

Data set [3] relates to Escherichia coli. Kind of data set: Dark toxicity against Escherichia coli at 250 to 1000 uM in presence of riboflavin measured up to 24 hrs. The format is organism-based. Particulars: in vivo. Put shortly:
(§1)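 E. coli was treated with the riboflavin (250, 500, 1000 μM) plus RSNO (250–1000 μM) system and incubated 24 h at 37 °C in the dark. Growth was read as OD at 570 nm at 0 and 24 h. Medium-only and antibiotic-mix controls were included, plus riboflavin and RSNO dilution controls. Triplicates on three occasions (n = 9).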

For data set [4], the system named is Escherichia coli. Nature of the data set: Dark toxicity against Escherichia coli at 250 to 1000 uM measured under dark condition up to 24 hrs. The format is organism-based. Conditions: in vivo. Put shortly:
as §1

In data set [5] the test system is Steinernema feltiae. Kind of data set: Nematocidal activity against Steinernema feltiae at 250 to 1000 uM in presence of riboflavin measured under dark condition up to 24 hrs. The format is functional, organism-based. The gist of the method:
(§2)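 S. feltiae nematodes were exposed to riboflavin (500 or 1000 μM) with the S-nitrosothiol, incubated 24 h at 37 °C without light. Controls were medium plus nematodes (negative), penicillin/streptomycin/amphotericin B (positive), and 1000 μM riboflavin or RSNO alone. Triplicates on three occasions (n = 9).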

Data set [6] has as its system Steinernema feltiae. Kind of data set: Nematocidal activity against Steinernema feltiae at 250 to 1000 uM measured under dark condition up to 24 hrs. The format is functional, organism-based. The gist of the method:
as §2

Data set [7] relates to Escherichia coli. Kind of data set: Antimicrobial activity against Escherichia coli assessed as microbial growth at 250 to 1000 uM measured up to 24 hrs in presence of riboflavin under day light exposure relative to control. The format is functional. The gist of the method:
(§3)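 E. coli was exposed to riboflavin (250, 500, 1000 μM) plus the S-nitrosothiol at 250, 500 or 1000 μM. Incubation was 24 h at 37 °C under a daylight LED (0.6 Lumen). Growth was read as OD at 570 nm at 0 h and 24 h. Controls were medium plus organism, antibiotic/antifungal mix, and riboflavin or RSNO alone. Triplicates on three occasions (n = 9), one-way ANOVA.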

Data set [8] concerns Escherichia coli. Kind of data set: Antimicrobial activity against Escherichia coli assessed as reduction in microbial growth measured up to 24 hrs in presence of riboflavin under day light exposure. In kind it is functional, organism-based. The gist of the method: as §3
In a further data set the test system is Bacillus cereus. Nature of the data set: Antimicrobial activity against Bacillus cereus assessed as microbial growth at 250 to 1000 uM measured up to 24 hrs in presence of xanthine/xanthine oxidase. In kind it is functional. Put shortly:
(§4)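 Xanthine (400 μM) and xanthine oxidase (50 mU mL–1) were combined with the S-nitrosothiol at 250, 500 and 1000 μM. Growth was read as optical density at 570 nm at 0 h and after 24 h at 37 °C. Controls were medium plus organism (negative) and penicillin/streptomycin/amphotericin B (positive). Runs were in triplicate on three occasions (n = 9), analysed by one-way ANOVA.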

The next data set concerns Saccharomyces cerevisiae. Kind of data set: Antimicrobial activity against Saccharomyces cerevisiae assessed as microbial growth at 250 to 1000 uM measured up to 24 hrs in presence of xanthine/xanthine oxidase. In kind it is functional. Put shortly: as §4
In another data set the test system is Candida tropicalis. Kind of data set: Antimicrobial activity against Candida tropicalis assessed as reduction in microbial growth at 250 to 1000 uM measured up to 24 hrs in presence of xanthine/xanthine oxidase. The format is functional, organism-based. The gist of the method:
as §4

Data set [9] concerns Steinernema feltiae. Kind of data set: Nematocidal activity against Steinernema feltiae assessed as nematode viability at 250 to 1000 uM measured up to 24 hrs in presence of xanthine/xanthine oxidase. The format is functional.
Data set [10] deals with Steinernema feltiae. Nature of the data set: Nematocidal activity against Steinernema feltiae assessed as nematode viability at 250 to 1000 uM measured up to 24 hrs in presence of xanthine oxidase. In kind it is functional.

For `N[C@@H](CCC(=O)N[C@@H](CSN=O)C(=O)NCC(=O)O)C(=O)O` [S-NITROSOGLUTATHIONE], the Activity in data set [1] was 18.9 µM; in data set [2], 17.1 µM; with Escherichia coli [3], “Non-Toxic”; in the data set with Escherichia coli [4], “Non-Toxic”; in the data set on Escherichia coli [7], 20%; in the data set on Escherichia coli [8], “Dose-dependent effect”. The Activity is recorded as 6% in the data set on Bacillus cereus, 9% in the data set on Saccharomyces cerevisiae, less than 10% in the data set on Steinernema feltiae [9] and 50% with Steinernema feltiae [10]. In addition, the result in the data set with Steinernema feltiae [5], with Steinernema feltiae [6] and in the data set on Candida tropicalis was inactive.

As to `CC(=O)N[C@@H](C(=O)O)C(C)(C)SN=O`, the Activity in data set [1] is 20.4 µM; in [2], 15.4 µM; with Escherichia coli [8] it was “Dose-dependent effect”; with Steinernema feltiae [9], less than 10%; in the data set on Steinernema feltiae [10], 50%. Moreover, the outcome in the data set with Bacillus cereus and in the data set on Saccharomyces cerevisiae was Active. Further, the result with Candida tropicalis was inactive.
